The source made the active and inactive calls.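 Rule for the calls: active = calcium signal cut by more than 3 SD below the full-agonist control yet still positive, in both repeats and the earlier primary screen; inactive = the rest.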

A word on the inhibition: it is the percentage by which the read-out fell short of the control.

The target in this assay is Short transient receptor potential channel 4 (Mus musculus) (UniProt Q9QUQ5). Kind of assay: blockers of DAMGO-evoked TRPC4 calcium flux – cell-based, Fluo4, HEK293 TRPC4beta/mu-opioid, confirmation (AID 2636). Conditions: at 10 µM; hits give high values. The method in brief: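 Test system – HEK293 cells stably co-expressing mouse TRPC4beta and mu-opioid receptor · Reagent – DAMGO agonist, submaximal followed by maximal addition · Technique – Fluo4 calcium flux fluorescence, kinetic read · Control set – no-compound wells and DAMGO maximal-stimulus wells · Doses – single final compound concentration of 10 µM · Timing – compound pre-incubation 110 s before DAMGO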
Short transient receptor potential channel 4 (Mus musculus), sequence (Q9QUQ5 whole entry, looked up): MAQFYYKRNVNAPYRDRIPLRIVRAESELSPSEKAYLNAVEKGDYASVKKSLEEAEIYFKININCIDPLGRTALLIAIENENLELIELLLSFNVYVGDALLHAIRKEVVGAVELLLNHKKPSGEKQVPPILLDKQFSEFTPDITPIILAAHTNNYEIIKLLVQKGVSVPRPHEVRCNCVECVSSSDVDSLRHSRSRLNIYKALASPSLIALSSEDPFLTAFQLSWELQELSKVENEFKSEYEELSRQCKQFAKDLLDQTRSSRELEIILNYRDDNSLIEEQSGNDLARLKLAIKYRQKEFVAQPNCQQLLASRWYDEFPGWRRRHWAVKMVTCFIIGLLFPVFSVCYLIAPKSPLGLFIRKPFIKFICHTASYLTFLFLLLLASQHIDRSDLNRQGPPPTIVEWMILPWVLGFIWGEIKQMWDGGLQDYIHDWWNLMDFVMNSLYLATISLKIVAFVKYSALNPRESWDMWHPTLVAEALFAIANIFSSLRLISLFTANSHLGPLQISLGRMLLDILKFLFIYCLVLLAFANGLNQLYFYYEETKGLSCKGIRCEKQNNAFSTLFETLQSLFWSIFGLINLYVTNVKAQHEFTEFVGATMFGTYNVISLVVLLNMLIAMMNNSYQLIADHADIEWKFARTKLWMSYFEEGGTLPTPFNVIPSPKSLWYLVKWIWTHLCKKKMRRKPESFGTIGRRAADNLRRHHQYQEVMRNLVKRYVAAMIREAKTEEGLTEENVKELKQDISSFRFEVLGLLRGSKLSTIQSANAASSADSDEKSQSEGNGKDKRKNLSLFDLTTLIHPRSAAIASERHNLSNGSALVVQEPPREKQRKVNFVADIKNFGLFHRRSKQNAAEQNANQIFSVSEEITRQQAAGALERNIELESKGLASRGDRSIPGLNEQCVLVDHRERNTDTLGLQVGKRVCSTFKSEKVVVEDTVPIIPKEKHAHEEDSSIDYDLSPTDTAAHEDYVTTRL
Regarding `Cc1ccc(C(=O)NNC(=O)C2CSC3(C)CCC(=O)N23)cc1` (centres undefined), the outcome was inactive. As for `CCCc1nc2oc3c(NCCCN(C)C)ncnc3c2c2c1CCCC2`, the outcome was inactive. Turning to `CCc1nc2ccccc2n1Cc1ccccc1F`, the result was inactive.

For `O=C(Cc1ccccc1)Nc1cccc(NC(=O)c2cccs2)c1`, the result was inactive. With `CCCCN(CC)CCCNC(=O)c1cc2cc3ccc(C)cc3nc2o1`, the outcome was inactive. On the same count and under the same terms, the value for `O=C1C=CC(=O)N1CCNc1ncc(C(F)(F)F)cc1Cl` was “inactive”. For the compound `Cc1cc(NC(=O)CSCC(=O)Nc2ccc(Cl)c(C(F)(F)F)c2)no1`, the inhibition was 71% (active).

With `Cc1ccc2c(c1)C1CN(C)CCC1N2C(=S)NC(=O)c1ccc(Br)cc1` (centres undefined), the result was inactive. Turning to `CCc1nc2ccccc2n1Cc1ccc(F)cc1`, the outcome was inactive. Regarding `CCN(CC)CCSc1nnc2c3ccccc3n(Cc3ccccc3)c2n1`, the outcome was inactive.

Regarding `CCN1C2=NCCCN2c2cc(C)c(C)cc21`, the result was inactive. On the same count and under the same terms, the same measure for `Cc1cc(C)c2c(=O)n(CC(=O)Nc3cccc(Cl)c3C)sc2n1`: “inactive”; for `COc1cc(C2(c3ccc(O)c(OC)c3)C(=O)Nc3c(C)cc(Br)cc32)ccc1O`: “inactive”.

In the case of `COc1ccc(CC2(CO)CCN(C/C=C/c3ccccc3OC)CC2)cc1`, the inhibition is 79% (active).

As for `Cc1nn(-c2cc(C(F)(F)F)ccc2Cl)c2nc(C(Cl)(Cl)Cl)[nH]c(=O)c12`, the result was inactive. In the case of `Cc1ccc(C(=O)O)cc1N=Cc1cc(Br)cc(Br)c1O`, the outcome was inactive. On to `CCOc1ccc(N=CNc2ccc(OCC)cc2)cc1`, for which the result was inactive. With `CCN(CC)c1ncnc2sc3c(c12)CCC3`, the result was inactive. For `COc1ccc(NS(=O)(=O)c2ccc3ccccc3c2)c2ncccc12`, the result was inactive.

The values are drawn from PubChem BioAssay.
